Values belong to the compound of their own block, whether it stands above or below them.
How the values were obtained:
Mus musculus [1] = experiment: The ratio of AUC / dose (mM.h/uMol)/kg at 112 mg/kg dose after intravenous administration in mice brain; AUC/Dose (uM); type: ADME, organism-based; design: dose 112 mg/kg, route intravenous; details: in vivo
Summary of the method: (§1)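 Female NIH-Swiss mice (24-28 g), tail-vein injection of 112 mg/kg (437 µmol/kg) in saline (15 mg/mL); three mice per time point, ether anesthesia, exsanguination by heart puncture; serum and brain (homogenized 1:1 g:mL in ice-cold isotonic 0.05 M phosphate, pH 7.4) assayed by HPLC, UV 260 nm. Noncompartmental analysis of mean concentrations; AUC by Lagrange interpolation, extrapolated via terminal slope (last 3-5 points); t1/2 = 0.693/λz; AUC normalized to µmol/kg dose.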

Mus musculus [2] = experiment: The ratio of AUC / dose (mM.h/umol)/kg at 112 mg/kg dose after intravenous administration in mice serum; type: ADME, organism-based; design: dose 112 mg/kg, route intravenous; details: in vivo; summary of the method: as §1
Mus musculus [3] = experiment: The ratio of AUC / dose (mM.h/uMol)/kg at 112 mg/kg dose after oral administration in mice serum; AUC/Dose (uM); type: ADME, organism-based; design: dose 112 mg/kg, route oral; details: in vivo
Mus musculus [4] = experiment: The ratio of AUC / dose (mM.h/uMol)/kg at 112 mg/kg dose after intravenous administration in mice serum; AUC/Dose (uM); type: ADME, organism-based; design: dose 112 mg/kg, route intravenous; details: in vivo; summary of the method: as §1
Mus musculus [5] = experiment: Pharmacokinetic parameter AUC was measured at 112 mg/kg dose by intravenous administration in mice brain; AUC (mM.h); not detected; type: ADME, organism-based; design: dose 112 mg/kg, route intravenous; details: in vivo; summary of the method: as §1
Mus musculus [6] = experiment: Pharmacokinetic parameter AUC was measured at 112 mg/kg dose by intravenous administration using FMAddA as substrate in mice brain; AUC 0-r (mM.h); not detected; type: ADME, organism-based; design: dose 112 mg/kg, route intravenous; details: in vivo; summary of the method: as §1
Mus musculus [7] = experiment: Pharmacokinetic parameter AUC was measured at 55 mg/kg dose by oral in mice brain; AUC (mM.h); not detected; type: ADME, organism-based; design: dose 55 mg/kg, route oral; details: in vivo
Mus musculus [8] = experiment: t1/2 was measured at 55 mg/kg dose by oral administration in mice brain; t1/2 (h); not detected; type: ADME, organism-based; design: dose 55 mg/kg, route oral; details: in vivo
[9] = (§2) The ratio of AUC /dose (uM); type: ADME
[10] = as §2; type: ADME; remark: listed apart in the source
[11] = (§3) The ratio of AUC /dose(uM); not detected; type: ADME
[12] = The ratio of AUC /dose(uM); type: ADME
[13] = as §3; type: ADME; remark: listed apart in the source
Mus musculus [14] = experiment: t1/2 was measured AT 112 mg/kg dose by intravenous administration in mice brain; not detected; details: in vivo

- Ratio (Mus musculus [1]): 0.06
- Ratio (Mus musculus [2]): 1.01
- Ratio (Mus musculus [3]): 0.19
Structure (SMILES): [N-]=[N+]=Nc1ncnc2c1ncn2C1OC(CO)CC1F (stereo not drawn)

- Ratio (Mus musculus [1]): 0.09
- Ratio (Mus musculus [4]): 0.68
Structure (SMILES): CNc1ncnc2c1ncn2C1OC(CO)CC1F (stereo not drawn)

- AUC (Mus musculus [5]): Not detected
- AUC (Mus musculus [6]): Not detected
- AUC (Mus musculus [7]): Not detected
- T1/2 (Mus musculus [8]): Not detected
- Ratio [9]: 0.48
- Ratio [10]: 0.13
- Ratio [11]: Not detected
- Ratio [12]: 0.046
- Ratio [13]: Not detected
- T1/2 (Mus musculus [14]): Not detected
Structure (SMILES): OCC1CC(F)C(n2cnc3c(O)ncnc32)O1 (stereo not drawn)

- Ratio (Mus musculus [1]): 0.02
- Ratio (Mus musculus [4]): 0.04
- Ratio (Mus musculus [3]): 0.005
Structure (SMILES): Nc1ncnc2c1ncn2[C@@H]1O[C@H](CO)C[C@@H]1F [LODENOSINE]
